Data: ChEMBL document CHEMBL3877317, “Quinazolinone derivatives: Synthesis and comparison of inhibitory mechanisms on α-glucosidase” (Bioorg Med Chem, 2017)
Active and inactive are the calls of the source. The calls are words filed in the database; no cut-off is given here.

Key:
[1] = Non-competitive inhibition of Saccharomyces cerevisiae alpha-glucosidase type 1 using p-nitro-phenyl-alpha-D-glucopyranoside as substrate preincubated for 10 mins followed by substrate addition measured after 5 mins every 10 secs by Lineweaver-Burk plot analysis
Summary of the method: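 Same pNPG assay (0.1 M potassium phosphate pH 6.8, A405 every 10 s, ambient temperature), inhibitor 0-24 µM (or 0-16 µM). Inhibition type assigned from Lineweaver-Burk plots. KI taken from the secondary plot.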

[2] = Inhibition of Saccharomyces cerevisiae alpha-glucosidase type 1 using p-nitro-phenyl-alpha-D-glucopyranoside as substrate preincubated for 10 mins followed by substrate addition measured after 5 mins every 10 secs
Summary of the method: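 Enzyme (7 U/mL, 50 µL) with sample at varied concentrations, then 5 mM pNPG (200 µL) in 0.1 M potassium phosphate pH 6.8. A405 read every 10 s at ambient temperature. Relative activity = slope with inhibitor / slope without × 100. Acarbose as positive control.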

Saccharomyces cerevisiae [3] = assay: Binding affinity to Saccharomyces cerevisiae alpha-glucosidase type 1 at 25 degC by fluorescence spectrophotometric method
Saccharomyces cerevisiae [4] = assay: Binding affinity to Saccharomyces cerevisiae alpha-glucosidase type 1 assessed as quenching velocity constant of biomolecular reaction at 25 degC by fluorescence spectrophotometric method
Summary of the method: (§1)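 Fluorescence quenching: enzyme (0.1 mg/mL, 50 µL) mixed with sample at varied concentrations in 0.1 mM sodium phosphate buffer, 25 °C. Excitation 280 nm, emission scanned 300-500 nm. F0/F plotted against [Q] and fitted to the Stern-Volmer equation (F0/F = 1 + Kqτ0[Q] = 1 + Ksv[Q]) to give Ksv and Kq.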

Saccharomyces cerevisiae [5] = assay: Reversible inhibition of Saccharomyces cerevisiae alpha-glucosidase type 1 at 8 to 24 uM using p-nitro-phenyl-alpha-D-glucopyranoside as substrate preincubated for 10 mins followed by substrate addition measured after 5 mins every 10 secs
Saccharomyces cerevisiae [6] = assay: Binding affinity to Saccharomyces cerevisiae alpha-glucosidase type 1 assessed as fluorescence quenching by measuring relative fluorescence intensity at 60 uM by fluorescence spectrophotometric method
Summary of the method: (§2)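 Intrinsic enzyme fluorescence (peak 330 nm) recorded with excitation 280 nm, emission 300-500 nm, 25 °C. Enzyme 0.1 mg/mL in 0.1 mM sodium phosphate buffer; compound series 0-50 µM or 0-60 µM. Relative intensity expressed as F/F0 against enzyme alone.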

Saccharomyces cerevisiae [7] = assay: Binding affinity to Saccharomyces cerevisiae alpha-glucosidase type 1 assessed as Stern-Volmer quenching constant at 25 degC by fluorescence spectrophotometric method; summary of the method: as §1
Saccharomyces cerevisiae [8] = assay: Binding affinity to Saccharomyces cerevisiae alpha-glucosidase type 1 assessed as fluorescence quenching by measuring relative fluorescence intensity at 50 uM by fluorescence spectrophotometric method; summary of the method: as §2

Ki [1] [µM]	IC50 [2] [µM]	K (Saccharomyces cerevisiae [3]) [×10⁴ L/mol]	Kq (Saccharomyces cerevisiae [4])	inhibition (Saccharomyces cerevisiae [5])	Activity (Saccharomyces cerevisiae [6]) [%]	KSV (Saccharomyces cerevisiae [7])	Activity (Saccharomyces cerevisiae [8]) [%]	SMILES
10.6	15.6	1.25	7.26 ×10¹¹ L/mol.s	Active	69.3	7.26 ×10³ L/mol	–	O=c1[nH]c(-c2ccc(Br)cc2)nc2ccccc12
–	475	–	–	–	–	–	–	C[C@H]1O[C@H](O[C@H]2[C@H](O)[C@@H](O)[C@@H](O[C@H]3[C@H](O)[C@@H](O)C(O)O[C@@H]3CO)O[C@@H]2CO)[C@H](O)[C@@H](O)[C@@H]1N[C@H]1C=C(CO)[C@@H](O)[C@H](O)[C@H]1O (stereo partly specified) [ACARBOSE]
9.1	12.5	1.78	3.1 ×10¹² L/mol.s	Active	–	3.1 ×10⁴ L/mol	39.3	O=c1[nH]c(-c2ccc(Cl)cc2)nc2ccccc12
–	> 57.2	–	–	–	–	–	–	Oc1nc(-c2ccc(F)cc2)nc2ccccc12
